Bioassay records as filed in PubChem.
Hits are enriched below; roughly 1.7% of the tested compounds scored in any of these assays.
Rev-erbA mod: modulates human Rev-erb alpha binding to DNA. Rev-erbα–FITC-DNA binding, fluorescence polarization, 90 min. activity, % at 10 µM. P20393. actives 0.79% (n = 370,000);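 active means activity above about 14%, limit read from the data; passing the limit was not always enough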;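 further: 0% = DMSO wells with 35 nM protein and 100% = DMSO wells with 750 nM protein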
Target sequence (P20393 whole entry, looked up): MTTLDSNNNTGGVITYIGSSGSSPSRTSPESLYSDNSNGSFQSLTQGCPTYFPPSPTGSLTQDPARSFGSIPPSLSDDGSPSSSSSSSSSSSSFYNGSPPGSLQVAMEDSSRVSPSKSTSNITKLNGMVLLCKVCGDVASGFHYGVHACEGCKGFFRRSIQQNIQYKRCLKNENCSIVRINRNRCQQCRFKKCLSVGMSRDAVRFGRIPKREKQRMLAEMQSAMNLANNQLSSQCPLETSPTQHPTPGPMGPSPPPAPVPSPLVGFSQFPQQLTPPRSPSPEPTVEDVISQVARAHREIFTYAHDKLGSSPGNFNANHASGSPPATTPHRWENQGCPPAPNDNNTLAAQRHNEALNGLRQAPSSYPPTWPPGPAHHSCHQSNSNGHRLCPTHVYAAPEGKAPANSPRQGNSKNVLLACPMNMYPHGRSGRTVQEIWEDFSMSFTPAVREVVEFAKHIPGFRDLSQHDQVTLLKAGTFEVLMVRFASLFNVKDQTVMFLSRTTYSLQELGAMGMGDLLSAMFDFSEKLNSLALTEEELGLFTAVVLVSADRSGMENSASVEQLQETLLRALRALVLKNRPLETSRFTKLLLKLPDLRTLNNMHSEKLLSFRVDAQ
TPT1 inh: blocks Candida albicans tRNA 2'-phosphotransferase | inhibition, % at 5 µM | recombinant caTPT1, FP RNA substrate dephosphorylation | actives 0.81% (n = 300,000);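 active means inhibition above the mean of all tested compounds plus 3 SD, set per screening campaign, cut at about 24% in these data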;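 further: plate controls were DMSO alone for no effect and ferristatin control at 100 nM for full effect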
HNF4A DNA FP: change in binding of human HNF4 alpha to DNA; P41235; HNF4a-FITC DNA binding, fluorescence polarization, 1 h; activity change, % at 10 µM; actives 0.3% (n = 360,000); in the data active means activity change above about 30%, passing the limit was not always enough
CSN deneddyl inh: inhibitors of human CSN-mediated cullin deneddylation; actives 0.38% (n = 360,000); inhibition, % at 12.5 µM; Q92905; Purified CSN, SCF-Nedd8-OG deneddylation, fluorescence polarization;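 active means pattern-corrected inhibition above about 35%, with an unprinted fluorescence ratio check between 0.5 and 1.5, limit read from the data, passing the limit was not always enough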;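 further: 0% = enzyme with substrate and 100% = substrate without enzyme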
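Assay system: HEK293T-derived human Csn5 enzyme; quantity: 0.24 nM enzyme; medium: Tris/NaCl/DTT buffer, pH 7.5; also added: substrate SCFSkp2-Nedd8OG, 10 nM; doses: 12.5 µM compound; schedule: 90 min reaction at room temperature; signal: FP; read-out: % inhibition of substrate cleavage by Csn5; benchmarks: substrate-only high control, full reaction low control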
CSN deneddyl val: validation of inhibitors of human CSN-mediated cullin deneddylation. Csn5 deneddylation of SCF-Nedd8OG, fluorescence polarization, 90 min. inhibition, % at 16.6 µM. actives 62% (n = 540). shares compounds with CSN deneddyl inh. AID 720654; in the data active means inhibition above about 50%;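 further: 0% = DMSO with enzyme and 100% = no enzyme wells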
MMP2 cntr CSN: counter-screen for CSN deneddylation inhibitors: human MMP-2 inhibition; recombinant MMP-2, FRET substrate fluorescence, 60 min; AID 720655; shares compounds with CSN deneddyl inh; actives 33% (n = 540); inhibition, % at 16.6 µM;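 active means corrected plate-normalized z-score of 5 or more, or -5 or less, or inhibition of 15% or more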;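 further: plate controls were DMSO wells with enzyme for no effect and buffer wells lacking MMP-2 for full effect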
Thrombin cntr: thrombin (bovine) inhibition, counter-screen for CSN hits; shares compounds with CSN deneddyl inh; bovine thrombin cleavage of Ub4-pepOG, fluorescence polarization; inhibition, % at 16.6 µM; actives 49% (n = 540); AID 720656;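 active means inhibition at or above a set limit, with a fluorescence interference ratio between 0.5 and a set maximum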
* hit, by the source's call; . = no result given.

SMILES | Rev-erbA mod | TPT1 inh | HNF4A DNA FP | CSN deneddyl inh | CSN deneddyl val | MMP2 cntr CSN | Thrombin cntr
O=C1N/C(=C/c2ccc(N3CCOCC3)cc2)C(=O)N1Cc1ccc(F)cc1 | 4 | -5 | -3 | 2 | . | . | .
Cc1cc(C)c(C(N)=O)c(Nc2ccc(F)cc2)n1 | 2 | -1 | 2 | 1 | . | . | .
O=C(CCl)Nc1nc(-c2ccco2)c(-c2ccco2)s1 | -32 | 9 | 2 | 43* | 79* | 5 | -1
CCOC(=O)c1sc(NC(=O)CN2C(=O)NC3(CC(C)CC(C)(C)C3)C2=O)c(C(=O)OCC)c1C (centres undefined) | 2 | -2 | 1 | -4 | . | . | .
CCOC(=O)c1sc2nc3c(SCCC(=O)O)cc(C(=O)c4cc(OC)ccc4O)cn3c(=O)c2c1C | -20 | . | -1 | 104* | 87* | 14 | 2
Cc1ccccc1NC(=O)CN1C(=O)S/C(=C\c2ccc(-c3cc(C(=O)O)ccc3C)o2)C1=O | -1 | . | 6 | 71* | . | 4 | 8
CCOc1ccc(C(=O)CSc2nnc(SCc3ccc(Cl)cc3)s2)cc1 | -4 | . | . | . | . | . | .
CCN(CC)C(=O)Oc1ccc2oc(=O)cc(-c3cc4cccc(OC)c4o3)c2c1 | -1 | -1 | 3 | -5 | . | . | .
Cc1ccc(CSc2nnc(SCC(=O)N/N=C/c3c[nH]c4ccccc34)s2)cc1 | -29 | . | 108* | 61* | 67* | 23* | 1
COc1ccccc1Cc1c(-c2ccc(Cl)cc2)nc2c(Cl)cc(C(F)(F)F)cn12 | 5 | . | 11 | 2 | . | . | .
CCN1C(=O)/C(=C/N2CCc3ccccc32)SC1=S | . | 18 | 50 | 37* | 104* | 1 | -9
Cc1ccc2c(c1)N=C(c1ccc(Cl)cc1)CO2 | 0 | -4 | 1 | 1 | . | . | .
CCOC(=O)/C(=C\c1ccc(N2CCC(c3ccccc3)=N2)cc1)C(C)=O | -8 | . | 22 | 38* | 20* | -58* | 28*
COc1cc2sc3cc(NCC[C@@H]4CCCN4C)ccc3c(=O)c2cc1OC | -31 | . | 21 | 36* | 109* | 8 | -15
CC1=NN(c2nc(N)nc(/C(C#N)=C/c3ccc([N+](=O)[O-])o3)n2)C(C)(C)C1 | 1 | . | 96* | 42* | 96* | 1 | 12
COc1cc(OC)c2c(N)c(C#N)c(C(F)(F)C(F)(F)F)nc2c1 | 3 | -3 | -4 | 4 | . | . | .
COc1cc(OC)c(OC)cc1/C=C1\CCC/C(=C\c2cc(OC)c(OC)cc2OC)C1=O | 11 | . | 54* | 37* | 66* | -8 | 43*
CCN(CC)c1ccc2c(O)cc(=O)oc2c1 | 1 | 2 | 2 | -5 | . | . | .
O=C(N[C@H](Cc1ccccc1)C(=O)N1CCCN(Cc2ccccc2F)CC1)[C@H]1O[C@@H](n2ccc(=O)[nH]c2=O)[C@H](O)[C@@H]1O | 2 | . | . | . | . | . | .
O=C(CSc1nc2c([nH]c3ccccc32)c(=O)n1-c1ccccc1)N1CCOCC1 | -10 | -3 | -3 | 1 | . | . | .
COc1ccc(-c2cc(NC=O)c3ncc(-c4ccc(C(C)=O)cc4)n3c2)cn1 | -1 | . | 22 | 42* | 100* | 5 | 3
COc1ccc(CN2CCC(CNC(=O)Nc3ccc(C)c(F)c3)CC2)cc1 | -1 | . | . | . | . | . | .
CCCCCN(C(=O)CCC(=O)OCC(=O)N(C)c1ccccc1)c1c(N)n(CCCC)c(=O)[nH]c1=O | 2 | 0 | -5 | -2 | . | . | .
C#CCN1C(=O)S/C(=C\c2ccc(-c3ccc(C(=O)O)cc3C)o2)C1=O | -22 | 7 | -29 | 39* | . | 8 | 37*
COC(=O)c1ccccc1NC(=O)CN1C(=O)C2CCCN2c2ncc(Cl)cc21 (centres undefined) | . | 19 | . | . | . | . | .
SMILES | Rev-erbA mod | TPT1 inh | HNF4A DNA FP | CSN deneddyl inh | CSN deneddyl val | MMP2 cntr CSN | Thrombin cntr
C[C@H]1CCC[C@H](O)CC(=O)c2c(O)cc(O)cc2CC(=O)O1 | 0 | . | . | . | . | . | .
O=C(NCCC1=CCCCC1)C1CCC(CNc2c(N3CCCCC3)c(=O)c2=O)CC1 (centres undefined) | -5 | -2 | 0 | -2 | . | . | .
Cc1ccc2cc(C#N)c(SCC(=O)N3CCCC3)nc2c1 | -2 | 1 | -1 | 5 | . | . | .
O=C(O)c1ccc(NC(=S)NC(=O)c2ccc(-c3ccc(Br)cc3)o2)cc1 | -4 | 0 | -64 | 53* | 67* | 16* | 16*
CCc1ccn2cc(-c3cc(-c4ccccc4)no3)nc2c1 | -9 | -4 | 0 | 8 | . | . | .
Cc1ccc(Cn2cc(CN3[C@H](CC(C)C)COc4cc(Br)ccc4S3(=O)=O)nn2)cc1 | -1 | . | . | . | . | . | .
COc1cc(/C=C/C=C2/CC/C(=C/C=C/c3ccc(O)c(OC)c3)C2=O)ccc1O | -24 | . | 108 | 115* | -53 | -41* | 52*
O=C1c2c(O)ccc(O)c2C(=O)c2c(NCCNCCO)ccc(NCCNCCO)c21 | -22 | 0 | 105 | 44* | -19 | 31* | -18
Cc1cc(N)c2cc(NC(=O)/C=C/c3ccccc3Cl)ccc2n1 | . | -2 | 37* | 108* | -39 | 54* | -5
O=C1NC(=S)S/C1=C/c1ccc(N2CCOCC2)o1 | . | 15 | 115 | 118* | 100* | -25* | -51
Cc1cccnc1N=O | -1 | . | . | . | . | . | .
O=C(N/N=C/c1sc(=O)n(Cc2ccc(Br)cc2)c1Cl)c1ccco1 | -17 | 15 | 21 | 42* | 47 | 54* | 14
CCCCCCCCCCCCC/C=C/[C@@H](O)[C@@H](N)CO | 5 | -4 | 29 | 41* | 3 | 5 | -3
Cc1ccc(C(=O)O)cc1-c1ccc(/C=C2/NC(=O)N(c3ccccc3)C2=O)o1 | -12 | 3 | -24 | 41* | . | 9 | 21*
COC(=O)[C@]12C[C@H](CC(=O)NCCc3ccccc3OC)C(=O)N(Cc3ccco3)C1=C[C@H](C1CCCC1)O[C@@H]2C | -1 | . | . | . | . | . | .
O=C(C(=O)N1CCN(S(=O)(=O)c2ccc(F)cc2)CC1)c1cccc(C(F)(F)F)c1 | 13 | . | . | . | . | . | .
COc1ccc(S(=O)(=O)N2CCN(C(=O)C3COc4ccccc4O3)CC2)cc1 (centres undefined) | -24 | . | -48 | 45* | . | 8 | 16*
Cc1cccc(N=C2NC(=O)/C(=C/C=C/c3ccco3)S2)c1C | -29 | 19 | -18 | 58* | 63* | 18* | 38*
COc1cc(/C=C2\SC(=Nc3ccc(Cl)c(C(=O)O)c3)NC2=O)c(Br)c(Br)c1O | 11 | . | 76* | 198* | 29 | -101* | -84
CCOC(=O)c1[nH]c(C)c(C(=O)Nc2ccc(C)c(F)c2)c1C | -2 | 0 | 2 | 1 | . | . | .
CC(CC(c1ccccc1)c1ccccc1)NC(C)(C)C (centres undefined) | -3 | . | . | . | . | . | .
